From ChEMBL document CHEMBL4428038, “Overcoming chloroquine resistance in malaria: Design, synthesis and structure-activity relationships of novel chemoreversal agents” (Eur J Med Chem, 2016)
The source made the active and inactive calls. No cut-off for these calls is given here.

Experiments:
[1] = (§1) Inhibition of CRT SVMNT haplotype mutant in intermediate chloroquine-resistant Plasmodium falciparum 7G8 isolate MRA-154 assessed as reversal of chloroquine resistance by measuring reduction in chloroquine IC50 relative to chloroquine alone
How it was run: (§2)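 Chloroquine IC50 was determined in the presence of a fixed 500 nM chemoreversal agent, against chloroquine alone. The RMI is the ratio of chloroquine IC50 with agent to chloroquine IC50 alone. Mean of n = 3; two-tailed t test versus chloroquine without agent.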

[2] = system: Plasmodium falciparum 7G8; assay: as §1; how it was run: as §2
[3] = system: Plasmodium falciparum K1; assay: Inhibition of CRT CVIET haplotype mutant in Plasmodium falciparum K1 isolate MRA-159 infected in erythrocytes assessed as chloroquine-coumarin probe accumulation at 10 uM after 10 hrs by Hoechst 33342 staining based flow cytometry (reference value: 35.57 +/- 3.84%); format: cell-based; set-up: scale not given: the % may be the effect or the level left
How it was run: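 Infected erythrocyte cultures at 2.5% hematocrit and 7–12% parasitemia, synchronized to late-ring/early-trophozoite stage, were incubated with chloroquine-coumarin probe plus test agent for 10 h at 37 C. Cells were then washed, resuspended in PBS and read by flow cytometry (405 nm excitation, 450/50 filter). Hoechst-stained duplicate wells set parasitemia. Uptake = % infected erythrocytes fluorescent. Controls: PBS (negative), desipramine and parent compound (positive). ≥3 independent experiments; mean ± SEM.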

[4] = Therapeutic index, ratio of IC50 for TAMH to EC50 for chloroquine-resistant Plasmodium falciparum K1 isolate MRA-159 CRT CVIET haplotype mutant; format: toxicity; settings: mouse, TAMH cells; read-out: Ratio IC50/EC50
How it was run: (§3)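 Host-cell IC50 was measured by ATP-luminescence viability assay in TAMH hepatocytes (mean of n = 4 independent determinations) or AC10 cardiomyocytes. Each IC50 was divided by the K1 EC50, the concentration of chemoreversal agent that halves the chloroquine concentration needed for 50% parasite inhibition.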

[5] = system: Plasmodium falciparum; assay: Intrinsic antimalarial activity against chloroquine/artemisinin-resistant Plasmodium falciparum ARS272 harboring CRT K76T mutant assessed as reduction in parasite viability at 500 nM; format: functional, organism-based
[6] = system: T1, Chloroquine resistance transporter (Plasmodium falciparum), Q9N623 [K76T]; assay: Inhibition of CRT K76T mutant in chloroquine-resistant Plasmodium falciparum Dd2 isolate MRA-156 assessed as reversal of chloroquine resistance by measuring reduction in chloroquine IC50 at 500 nM relative to chloroquine alone
T1 sequence (whole entry): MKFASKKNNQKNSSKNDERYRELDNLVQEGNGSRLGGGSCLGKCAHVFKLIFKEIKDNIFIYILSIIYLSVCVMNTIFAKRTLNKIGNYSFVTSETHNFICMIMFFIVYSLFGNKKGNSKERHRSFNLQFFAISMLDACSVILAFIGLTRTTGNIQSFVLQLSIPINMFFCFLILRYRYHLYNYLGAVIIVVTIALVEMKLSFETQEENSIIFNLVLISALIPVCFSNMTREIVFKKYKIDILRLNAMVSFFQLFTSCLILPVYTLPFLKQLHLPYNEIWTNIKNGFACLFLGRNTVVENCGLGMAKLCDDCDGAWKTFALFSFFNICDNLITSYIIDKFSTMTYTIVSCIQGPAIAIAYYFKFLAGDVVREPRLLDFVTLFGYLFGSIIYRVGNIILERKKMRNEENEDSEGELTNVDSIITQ

[7] = system: Plasmodium falciparum; assay: Intrinsic antimalarial activity against chloroquine/artemisinin-resistant Plasmodium falciparum ARS233 harboring CRT K76T mutant assessed as reduction in parasite viability at 500 nM; format: functional, organism-based
[8] = system: T1, Chloroquine resistance transporter (Plasmodium falciparum), Q9N623 [K76T]; assay: Inhibition of CRT K76T mutant in chloroquine/artemisinin-resistant Plasmodium falciparum ARS272 assessed as reversal of chloroquine resistance by measuring reduction in chloroquine IC50 at 500 nM relative to chloroquine alone
[9] = Resistance index, ratio of EC50 for intermediate chloroquine-resistant Plasmodium falciparum 7G8 isolate MRA-154 CRT SVMNT haplotype mutant to EC50 for chloroquine-sensitive Plasmodium falciparum 3D7 isolate MRA-102
How it was run: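 EC50 is the concentration of chemoreversal agent that halves the chloroquine concentration needed to inhibit survival of half the parasites. It was derived from dose-dependent shifts in chloroquine IC50, measured in 7G8 and 3D7. The index is the 7G8 EC50 divided by the 3D7 EC50.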

[10] = system: Plasmodium falciparum; assay: Intrinsic antimalarial activity against chloroquine-resistant Plasmodium falciparum Dd2 isolate MRA-156 harboring CRT K76T mutant assessed as reduction in parasite viability at 500 nM; format: functional, organism-based
[11] = system: Plasmodium falciparum; assay: Potentiation of chloroquine-induced antimalarial activity against chloroquine-sensitive Plasmodium falciparum HB3 isolate MRA-155 assessed as reduction in chloroquine IC50 at 500 nM relative to chloroquine alone; format: functional
[12] = Cytotoxicity against human AC10 cells assessed as reduction in cell viability by CellTiter-Glo assay; format: cell-based
How it was run: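 For TAMH (hepatocyte line) and AC10 (cardiomyocyte line), viability was read by ATP luminescence (CellTiter-Glo), and the value reported is IC50.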

[13] = system: Plasmodium falciparum K1; assay: Inhibition of CRT CVIET haplotype mutant in chloroquine-resistant Plasmodium falciparum K1 isolate MRA-159 assessed as reversal of chloroquine resistance by measuring reduction in chloroquine IC50 at 500 nM relative to chloroquine alone
[14] = Therapeutic index, ratio of IC50 for human AC10 cells to EC50 for chloroquine-resistant Plasmodium falciparum K1 isolate MRA-159 CRT CVIET haplotype mutant; format: toxicity; settings: read-out: Ratio IC50/EC50; how it was run: as §3
[15] = Permeability of compound incubated for 16 hrs at pH 7.4 by PAMPA; format: ADME; settings: read-out: Peff
[16] = Permeability of compound incubated for 6 hrs at pH 7.4 by PAMPA; format: ADME; settings: read-out: Peff
[17] = system: Plasmodium falciparum; assay: Intrinsic antimalarial activity against chloroquine-resistant Plasmodium falciparum K1 isolate MRA-159 harboring CRT CVIET haplotype mutant assessed as reduction in parasite viability at 500 nM; format: functional, organism-based
[18] = system: Plasmodium falciparum; assay: Intrinsic antimalarial activity against chloroquine-sensitive Plasmodium falciparum 3D7 isolate MRA-102 assessed as reduction in parasite viability at 500 nM; format: functional, organism-based
[19] = system: Plasmodium falciparum 7G8; assay: Inhibition of CRT SVMNT haplotype mutant in intermediate chloroquine-resistant Plasmodium falciparum 7G8 isolate MRA-154 t assessed as reversal of chloroquine resistance by measuring reduction in chloroquine IC50 at 500 nM relative to chloroquine alone
[20] = system: Plasmodium falciparum; assay: Intrinsic antimalarial activity against intermediate chloroquine-resistant Plasmodium falciparum 7G8 isolate MRA-154 harboring CRT SVMNT haplotype mutant assessed as reduction in parasite viability at 500 nM; format: functional, organism-based
[21] = system: T1, Chloroquine resistance transporter (Plasmodium falciparum), Q9N623 [K76T]; assay: Inhibition of CRT K76T mutant in chloroquine/artemisinin-resistant Plasmodium falciparum ARS233 assessed as reversal of chloroquine resistance by measuring reduction in chloroquine IC50 at 500 nM relative to chloroquine alone
[22] = system: Plasmodium falciparum; assay: Intrinsic antimalarial activity against chloroquine-sensitive Plasmodium falciparum HB3 isolate MRA-155 assessed as reduction in parasite viability at 500 nM; format: functional, organism-based
[23] = system: Plasmodium falciparum; assay: Potentiation of chloroquine-induced antimalarial activity against chloroquine-sensitive Plasmodium falciparum 3D7 isolate MRA-102 assessed as reduction in chloroquine IC50 at 500 nM relative to chloroquine alone; format: functional
[24] = system: Plasmodium falciparum; assay: Intrinsic antimalarial activity against chloroquine-resistant Plasmodium falciparum NHP4559 harboring CRT K76T mutant assessed as reduction in parasite viability at 500 nM; format: functional, organism-based

SMILES: c1ccc(CN[C@@H]2C3CCN(CC3)[C@@H]2Cc2ccccc2)cc1 (relative stereo)
- EC50 [1]: 0.38 µM
- inhibition [2]: Dose-dependent effect
- Activity [3]: 83.4%
- selectivity ratio [4]: > 588
- Activity [5]: inactive
- Ratio IC50 [6]: 0.6
- Activity [7]: inactive
- Ratio IC50 [8]: 0.43
- Ratio EC50 [9]: 2
- Activity [10]: inactive
- Ratio IC50 [11]: 1.12
- IC50 [12]: 71.5 µM
- Ratio IC50 [13]: 0.39
- selectivity ratio [14]: 420
- Papp at 16 h [15]: 14.5 ×10⁻⁶ cm/s
- Papp at 6 h [16]: 19.2 ×10⁻⁶ cm/s
- Activity [17]: inactive
- Activity [18]: inactive
- Ratio IC50 [19]: 0.8
- Activity [20]: inactive
- Ratio IC50 [21]: 0.43
- Activity [22]: inactive
- Ratio IC50 [23]: 1.26
- Activity [24]: inactive
